Experimental data as given in ChEMBL document CHEMBL1139469, “Synthesis and 3D QSAR of new pyrazolo[3,4-b]pyridines: potent and selective inhibitors of A1 adenosine receptors” (J Med Chem, 2005).

Assays:
[1] = biological target: T1, Adenosine receptor A1 (Bos taurus, UniProt P28190); test: Displacement of [3H]DPCPX from adenosine A1 receptor in bovine cerebral cortical membranes; format: cell membranes
T1 sequence (P28190 whole entry): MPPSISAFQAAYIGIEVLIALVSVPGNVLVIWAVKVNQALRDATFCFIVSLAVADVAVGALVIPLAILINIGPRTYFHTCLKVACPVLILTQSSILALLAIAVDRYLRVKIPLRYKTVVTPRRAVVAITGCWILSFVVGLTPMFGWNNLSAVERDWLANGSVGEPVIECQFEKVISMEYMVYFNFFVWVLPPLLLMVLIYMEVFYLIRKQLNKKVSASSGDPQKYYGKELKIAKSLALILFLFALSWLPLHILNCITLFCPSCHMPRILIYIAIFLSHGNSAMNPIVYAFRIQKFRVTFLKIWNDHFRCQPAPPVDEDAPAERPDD
Summary of the method: (§1)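 [3H]DPCPX was displaced from A1 sites in bovine cortical membranes. Compounds were taken up in DMSO and diluted in assay buffer, with DMSO at 2% or less final. Ki used at least six concentrations across 3 orders of magnitude and was the mean ± SEM of three independent assays in triplicate.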

[2] = biological target: T2, Adenosine receptor A1 (Homo sapiens, UniProt P30542); test: Displacement of [3H]DPCPX from human adenosine A1 receptor expressed in CHO cells; format: cell-based
T2 sequence (P30542 whole entry): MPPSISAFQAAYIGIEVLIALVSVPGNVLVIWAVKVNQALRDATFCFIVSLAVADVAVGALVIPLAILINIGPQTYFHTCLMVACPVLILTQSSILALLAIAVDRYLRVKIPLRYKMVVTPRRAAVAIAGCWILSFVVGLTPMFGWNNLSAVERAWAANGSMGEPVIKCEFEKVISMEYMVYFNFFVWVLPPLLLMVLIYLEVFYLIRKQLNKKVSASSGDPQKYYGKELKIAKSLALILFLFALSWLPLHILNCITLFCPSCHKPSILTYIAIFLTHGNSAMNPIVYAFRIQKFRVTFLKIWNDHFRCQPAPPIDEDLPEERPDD
Summary of the method: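 Binding used CHO cells transfected with human A1 receptor, with displacement of specific [3H]DPCPX binding. Ligands were in DMSO diluted into buffer, with no more than 2% DMSO final, over at least six concentrations spanning 3 orders of magnitude. Ki values were means ± SEM of three separate assays, each performed in triplicate.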

[3] = biological target: Adenosine receptor A1 (Bos taurus) (UniProt P28190); test: Displacement of [3H]DPCPX from bovine adenosine A1 receptor in bovine cortical membranes
[4] = system: Adenosine receptor A2a (Bos taurus); test: Displacement of [3HCGS21680 from adenosine A2A receptor in bovine striatal membranes at 10 uM
[5] = biological target: T3, Adenosine receptor A3 (Homo sapiens) (UniProt P0DMS8); test: Displacement of [125I]AB-MECA from human adenosine A3 receptor expressed in CHO cells at 10 uM
T3 sequence (whole entry): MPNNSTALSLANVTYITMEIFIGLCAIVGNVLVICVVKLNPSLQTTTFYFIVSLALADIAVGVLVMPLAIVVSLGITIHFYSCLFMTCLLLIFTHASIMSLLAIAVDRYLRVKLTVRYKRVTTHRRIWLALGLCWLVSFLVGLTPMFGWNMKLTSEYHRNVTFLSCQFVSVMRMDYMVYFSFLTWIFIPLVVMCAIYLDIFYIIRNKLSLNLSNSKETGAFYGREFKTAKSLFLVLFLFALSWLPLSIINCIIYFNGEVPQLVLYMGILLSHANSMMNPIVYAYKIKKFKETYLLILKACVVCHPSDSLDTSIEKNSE

[6] = biological target: Adenosine receptor A2a (Bos taurus); test: Displacement of [3H]CGS-21680 from adenosine A2A receptor in bovine striatal membranes
[7] = biological target: T1, Adenosine receptor A1; test: Displacement of [3H]DPCPX from adenosine A1 receptor in bovine cerebral cortical membranes in absence of GTP; format: cell membranes
Summary of the method: (§2)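 [3H]DPCPX competition binding on bovine cortical membranes, run side by side without and with 1 mM GTP. Compounds dissolved in DMSO and diluted in assay buffer, final DMSO at most 2%. At least six concentrations spanning 3 orders of magnitude were used. Ki given as mean ± SEM of three experiments.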

[8] = biological target: T1, Adenosine receptor A1; test: Displacement of [3H]DPCPX from adenosine A1 receptor in bovine cerebral cortical membranes in presence of GTP; format: cell membranes; summary of the method: as §2
[9] = biological target: T4, Adenosine receptor A1 (Bos taurus) (UniProt P28190); test: Displacement of [3H]DPCPX from adenosine A1 receptor in bovine cerebral cortical membranes at 10 uM; format: cell membranes; summary of the method: as §1
T4 sequence (whole entry): T1 sequence (P28190 whole entry)

SMILES | Ki [1] [nM] | Ki [2] [nM] | Ki [3] [nM] | inhibition [4] [%] | inhibition [5] [%] | Ki [6] [nM] | Ki [7] [nM] | Ki [8] [nM] | inhibition [9] [%]
CCOC(=O)c1cnc2c(cnn2CC(Cl)c2ccccc2)c1NCCc1ccc(Cl)cc1 (configuration not stated) | 19 | 153 | 20 | 63 | 46 |  |  |  | 
CCOC(=O)c1cnc2c(cnn2CC(Cl)c2ccccc2)c1NCCc1ccc(F)cc1 (configuration not stated) | 12 | 16 | 12.6 | 30 | 37 |  |  |  | 
COC(=O)c1cnc2c(cnn2CC(Cl)c2ccccc2)c1NCCc1ccc(C)cc1 (configuration not stated) | 15 | 148 | 15.8 | 26 | 40 |  |  |  | 
COc1ccc(CCNc2c(C(=O)OC(C)C)cnc3c2cnn3CC(Cl)c2ccccc2)cc1 (configuration not stated) | 7 | 17 | 7.94 |  | 52 |  | 7.2 | 7.7 | 
CCOC(=O)c1cnc2c(cnn2CC(Cl)c2ccccc2)c1NCCc1ccc(C)cc1 (configuration not stated) | 22 |  | 20 |  | 38 |  |  |  | 
CCOC(=O)c1cnc2c(cnn2CC(Cl)c2ccccc2)c1NCCc1ccc(OC)cc1 (configuration not stated) | 10 | 25 | 10 |  | 49 |  |  |  | 
COC(=O)c1cnc2c(cnn2CC(Cl)c2ccccc2)c1NCCc1ccccc1 (configuration not stated) | 88 |  | 79.4 |  | 0 | 1230 |  |  | 
COC(=O)c1cnc2c(cnn2CC(Cl)c2ccccc2)c1NCCc1ccc(OC)cc1 (configuration not stated) | 6 | 94 | 6.31 |  | 41 |  | 6.3 | 7.3 | 
CC(C)OC(=O)c1cnc2c(cnn2CC(Cl)c2ccccc2)c1NCCc1ccccc1 (configuration not stated) | 31 |  | 31.6 |  | 0 | 1520 |  |  | 

Results, then the compound that gave them:

Ki [1] [nM] | Ki [2] [nM] | Ki [3] [nM] | inhibition [4] [%] | inhibition [5] [%] | Ki [6] [nM] | Ki [7] [nM] | Ki [8] [nM] | inhibition [9] [%] | SMILES
170 |  | 158 |  |  | 7670 |  |  |  | CCCNc1c(C(=O)OC)cnc2c1cnn2CC(Cl)c1ccccc1 (configuration not stated)
36 |  | 31.6 |  | 0 |  |  |  |  | CC(C)OC(=O)c1cnc2c(cnn2CC(Cl)c2ccccc2)c1NC1CC1 (configuration not stated)
145 |  | 158 |  |  | 1390 |  |  |  | CCCNc1c(C(=O)OCCC)cnc2c1cnn2CC(Cl)c1ccccc1 (configuration not stated)
16 | 29 | 15.8 |  | 53 |  |  |  |  | CCOC(=O)c1cnc2c(cnn2CC(Cl)c2ccccc2)c1NCCc1ccccc1F (configuration not stated)
 |  | 10000 | 16 |  |  |  |  | 63 | CCCCOC(=O)c1cnc2c(cnn2CC(Cl)c2ccccc2)c1N1CCOCC1 (configuration not stated)
 |  | 10000 | 0 |  |  |  |  | 51 | COC(=O)c1cnc2c(cnn2CC(Cl)c2ccccc2)c1N1CCOCC1 (configuration not stated)
895 |  | 1000 | 11 | 0 |  |  |  |  | CCCCOC(=O)c1cnc2c(cnn2CC(Cl)c2ccccc2)c1NC1CC1 (configuration not stated)
 |  | 10000 | 5 |  |  |  |  | 27 | CCCCOC(=O)c1cnc2c(cnn2CC(Cl)c2ccccc2)c1NCc1ccccc1 (configuration not stated)
24 |  | 20 | 11 | 0 |  |  |  |  | CCCNc1c(C(=O)OC(C)C)cnc2c1cnn2CC(Cl)c1ccccc1 (configuration not stated)
